TRAIL sens C8: viability loss with TRAIL in NB7+C8 cells, primary screen, TRAIL sensitizer project, cell-based, ATPlite luminescence. inhibition (viability loss, TRAIL sensitization), % at 10 µM. 360,000 tested, 1% active;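 active means compounds causing at least 50% loss of cell viability in the single-dose screen, relative to plate controls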
NF-kB expr up: activators of NF-kB expression in neurons, primary screen, cell-based, HTS; fold change at 12.5 µM; 190,000 tested, 1.6% active; human neuronal cells, NF-kB reporter expression; stronger effect = higher value; in the data active means fold change above about 3.3
FLuc stim CS: FLuc activators, initial screening, artefact control for FLuc-dependent activation tests, biochemical, ATPlite luminescence. Luciferin 4-monooxygenase (Photinus pyralis), P08659. ATPlite luciferase biochemical, 10 min; 0 = ATP-free wells, 1 = DMSO control. activation factor at 10 µM. 200,000 tested, under 10 active. AID 1027, 2008;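 active means luciferase activation factor, scaled between plate controls, of at least 2 with compound at 10 µM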
Target sequence (P08659 whole entry, looked up): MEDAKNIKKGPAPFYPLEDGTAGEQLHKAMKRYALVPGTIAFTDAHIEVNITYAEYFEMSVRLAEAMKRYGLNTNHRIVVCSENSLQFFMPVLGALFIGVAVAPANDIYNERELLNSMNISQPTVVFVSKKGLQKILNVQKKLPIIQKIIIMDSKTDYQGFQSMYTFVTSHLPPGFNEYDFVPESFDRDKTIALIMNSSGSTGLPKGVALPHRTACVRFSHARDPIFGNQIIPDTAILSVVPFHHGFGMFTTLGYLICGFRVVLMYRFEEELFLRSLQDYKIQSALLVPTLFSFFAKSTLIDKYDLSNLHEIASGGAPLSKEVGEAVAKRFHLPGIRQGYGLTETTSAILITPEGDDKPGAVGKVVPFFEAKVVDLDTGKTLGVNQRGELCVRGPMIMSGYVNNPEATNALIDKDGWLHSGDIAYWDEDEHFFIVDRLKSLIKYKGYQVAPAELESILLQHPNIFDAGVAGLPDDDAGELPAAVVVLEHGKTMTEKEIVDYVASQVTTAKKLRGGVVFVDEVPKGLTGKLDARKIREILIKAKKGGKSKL
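Material: luciferase plus luciferin reagent, cell-free. Medium: PBS buffer for ATP. Also added: ATP substrate, dispensed from a 10.24 µM working solution in PBS. Doses: test compounds dosed from 2 mM stocks in 100% DMSO. Incubation: 10 min post-reagent at room temperature. Technique: light output (luminescence). Read-out basis: luminescence gain marking luciferase activators.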
PPC-1+TRAIL kill: compounds killing PPC-1 cancer cells with TRAIL present, primary screen, TRAIL potentiator project, ATPLite luminescence, uHTS; PPC-1 cells + TRAIL, ATPLite viability luminescence; 220,000 tested, 0.41% active; cell killing (% activity), % at 4 µM or 5 µM;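 active means cell killing above 50% in the first pass at 4 µM, then a duplicate retest at 5 µM averaging 50% or more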;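 further: plate controls were cells with TRAIL plus DMSO for no effect and medium-only wells lacking cells for full effect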
FLuc inh counter: firefly luciferase enzyme inhibitors, primary screen, artefact control for luciferase-based inhibitor screens, biochemical, luminescence, ATPLite. 200,000 tested, 1.5% active. inhibition, % at 10 µM. 10 min. Luciferin 4-monooxygenase (Photinus pyralis), P08659. AID 1006, 2008;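 active means inhibition above about 50% when tested at 10 µM, limit read from the data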
APP 5'UTR act: activators of APP 5'UTR luciferase reporter, primary screen, SH-SY5Y cells; SH-SY5Y APP 5'UTR luciferase reporter, luminescence; zero percent = DMSO vehicle wells; activation, % at 2 µM; 190,000 tested, 1% active;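 active means activation above a set limit, based on mean plus 3 SD of controls, cut at about 140% in these data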
PPC1 cytotox: cytotoxicity in PPC-1 cells, confirmation, cytotoxicity control for TRAIL apoptosis potentiator project, cell-based, ATP content luminescence | shares compounds with PPC-1+TRAIL kill | cytotoxicity, % at 5 µM | 1,200 tested, 50% active | PPC-1 viability, ATPlite luminescence, overnight;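 active means reconfirmed compounds whose average cytotoxicity reaches 50% or more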;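 further: 0% = DMSO-treated cells and 100% = wells holding medium but no cells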
An asterisk follows results filed as active; . = no result shown. A selection: hits, their analogues and other compounds. The true share with any hit is near 2.2%.

SMILES	TRAIL sens C8	NF-kB expr up	FLuc stim CS	PPC-1+TRAIL kill	FLuc inh counter	APP 5'UTR act	PPC1 cytotox
O=Nc1c2cc(-c3ccccc3)[nH]nc-2c2ccccc12	72*	4.8*	0.1	74*	87*	101	75*
CCOC(=O)c1cnc(-n2nc(C)cc2C)nc1NC1CCCC1	13	.	.	28	.	.	.
COC(=O)[C@@]12C[C@@H](CC(=O)N3CCCCC3)C(=O)N(Cc3ccccc3)C1=CCC(C)(C)C2	9	.	.	.	.	.	.
CCOc1cc(/C=N/Nc2cc(C)nc(-n3nc(C)cc3C)n2)ccc1O	15	.	.	58*	.	.	54*
Cc1cc(N2CCN(c3ccccc3)CC2)n2ncnc2n1	-13	1	1.1	6	-5	26	.
C=C(C1=CCN(S(=O)C(C)(C)C)[C@@H]1CCO)c1ccccc1 (stereo partly specified)	9	.	.	.	.	.	.
Cn1cnnc1SCCn1c(N2CCCCC2)nc2c1c(=O)[nH]c(=O)n2C	-16	1	1	5	-3	0	4
Cn1c(NC(=O)c2ccco2)c(-c2ccccc2)c(=O)c2ccccc21	-21	0.97	1.1	8	-6	-10	-12
COc1cc(/C=C(/C#N)c2nc3ccccc3[nH]2)ccc1OCC(=O)Nc1ccccc1C	87*	1.1	1	19	-2	17	-2
CC(Oc1cccc(Cl)c1)C(=O)Nc1cc(=O)n(C)c(=O)n1C (stereo unspecified)	-15	0.91	1.1	2	-10	7	-3
CCCCn1nnnc1C(c1cc2ccccc2o1)N1CCN(c2ccncc2)CC1 (stereo unspecified)	10	.	.	.	.	.	.
CC(=O)c1c(C)[nH]c(C(=O)Nc2ccc(C)cn2)c1C	73*	1.4	0.1	69*	88*	58	66*
Oc1ccc(-n2cnnn2)cc1	-13	0.89	1	17	0	-12	18
Cc1ccc(O)c(-c2cc(-c3ccccc3C)[nH]n2)c1	1	2.8	1.1	-4	-6	55	.
CN(CCO)CCC(=O)NC1(C)CS(=O)(=O)CC1S(=O)(=O)O (stereo unspecified)	-7	.	.	-16	.	.	.
COc1ccc(N2CCN(c3nc(=S)n(-c4ccccc4)c(C)c3C(C)=O)CC2)cc1	22	0.71	1.1	-7	-6	-2	8
Cc1ccc(C(C)C)cc1C(=O)CC1(O)C(=O)N(C)c2ccccc21 (stereo unspecified)	0	1.1	1.1	-3	-5	11	-7
CC1C/C(=N/Nc2nc3ccccc3[nH]2)CC(C)(C)C1 (stereo unspecified)	1	0.85	0.9	38	5	53	.
CCCc1nnc(SCc2ccc(OC)cc2)n1N	1	1.2	1	-2	-1	7	-16
Cc1ccc(CN2CCNC(=O)C2CC(=O)NCCCn2nnc3ccccc32)cc1 (stereo unspecified)	-13	.	.	.	.	.	.
CC(=O)N1CCCC(c2cc(C(=O)Nc3ccccc3)no2)C1 (stereo unspecified)	43	.	.	.	.	.	.
CCC(=O)Nc1ccc(NC(=O)c2ccccn2)cn1	21	0.63	0.6	19	42	85	.
Cc1cc(N=Nc2ccc(C)c(N=Nc3cc(C)c(N)cc3N)c2)c(N)cc1N	51*	.	.	64*	.	.	63*
Cc1ccc(-c2nnc(Nc3ccccc3)o2)cc1	81*	3.3	0.1	84*	88*	99	85*
C[C@@H]1CN([C@H](C)CO)C(=O)c2c(c3ccccc3n2C)-c2ccccc2CO[C@H]1CN(C)C(=O)Nc1ccccc1	8	.	.	.	.	.	.
COc1ccccc1C(=O)NCCC(=O)NC1CCC(C)CC1 (stereo unspecified)	9	.	.	.	.	.	.
CC(C)(Oc1ccc(Cl)cc1)C(=O)NC1CC1	-6	.	.	.	.	.	.
O=C(/C=C\Nc1cccc(F)c1)c1ccc2c(c1)OCO2	72*	2.3	0.1	74*	90*	196*	71*

Screens (PubChem)
